Experimental findings from ChEMBL document CHEMBL1134359, “Design, synthesis, and evaluation of a novel pyrrolobenzodiazepine DNA-interactive agent with highly efficient cross-linking ability and potent cytotoxicity” (J Med Chem, 2001) are described below.

pIC50: −log10 of the molar value.

Experiment [1] has as its system A2780. The experiment in a line: Inhibition of cell growth in human ovarian carcinoma cell line (A2780) using the 96 hour continuous exposure sulforhodamine B (SRB) growth delay assay. It counts as functional, cell-based. In a few lines:
(§1)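 Human ovarian lines seeded in 96-well plates and left to attach overnight. Compounds dissolved in DMSO (20 mM stock), diluted in medium, added to quadruplicate wells at final 2.5 nM–100 μM; continuous exposure 96 h at 37 °C. Cells fixed in 10% TCA, stained with 0.4% SRB, dye taken up in 10 mM Tris, A540 read. IC50 taken relative to 8 untreated wells.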

Experiment [2] has as its system CH1. The experiment in a line: Inhibition of cell growth in human ovarian carcinoma cell line (CH1) was determined using the 96 hour continuous exposure sulforhodamine B (SRB) growth delay assay. Type of experiment: functional, cell-based. Particulars: CH1, 96 h. A digest of the protocol:
as §1

In experiment [3] the test system is CH1. In words: Inhibition of cell growth in human ovarian carcinoma cell line (CH1-cis-R,cisplatin resistant) using the 96 hour continuous exposure sulforhodamine B (SRB) growth delay assay. Type of experiment: functional, cell-based. Particulars: CH1cisR. A digest of the protocol: as §1
Experiment [4] relates to SK-OV-3. The experiment in a line: Inhibition of cell growth in human ovarian carcinoma cell line(SKOV-3) using the 96 hour continuous exposure sulforhodamine B (SRB) growth delay assay. It counts as functional, cell-based. A digest of the protocol:
as §1

A short description of experiment [5]: (§2) Ratio of IC50 against A2780cisR (cisplatin resistant) to the IC50 of parent. It counts as functional.
The nature of experiment [6]: (§3) Ratio of IC50 against human ovarian carcinoma cell line (CH1)cisR (cisplatin resistant) to the IC50 of parent. It counts as functional.
Experiment [7] deals with A2780. In words: Growth inhibition in human ovarian carcinoma cell line (A2780cisR,cisplatin-resistant) using the 96 hour exposure sulforhodamine B (SRB) growth delay assay. Type of experiment: functional, cell-based. Particulars: A2780, 96 h. In a few lines:
as §1

The subject of experiment [8] is Nucleic Acid. In words: Concentration of compound required for 50% cross linking of plasmid pBR322 DNA was investigated using an assay involving linear double stranded DNA. It counts as functional. A digest of the protocol:
(§4)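 pBR322 cut with HindIII, dephosphorylated, then 5'-end-labelled with [γ-32P]ATP by T4 kinase; about 10 ng per reaction. Drug at 0.001–10 μM in 25 mM triethanolamine/1 mM EDTA, pH 7.2, 37 °C, 2 h. Stopped, then ethanol-precipitated; strands separated in 30% DMSO at 90 °C for 2 min; run on neutral 0.8% agarose. Autoradiograph read by laser densitometry; XL50 is the dose giving 50% double-stranded (cross-linked) DNA.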

Experiment [9] concerns K562. The experiment in a line: Inhibition of cell growth by 50% in human leukemia cell line (K562) was determined using microculture tetrazolium (MTT) assay. Type of experiment: functional, cell-based. In a few lines: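 K562 human leukaemia cells given drug for 1 h; growth then measured by MTT assay; IC50 is the dose giving 50% growth inhibition versus drug-free controls.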

Experiment [10] deals with Nucleic Acid. In words: The concentration of compound required for 50% cross linking of plasmid pBR322 DNA was investigated using an assay involving linear double stranded DNA. Type of experiment: functional. In a few lines:
as §4

The test system of experiment [11] is A2780. In words: Inhibition of cell growth in human ovarian carcinoma cell line (A2780cisR,cisplatin-resistant)using the 96 hour continuous exposure sulforhodamine B (SRB) growth delay assay. Type of experiment: functional, cell-based. A digest of the protocol: (§5)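 Cells seeded in growth medium and allowed to attach overnight, then given drug (20 mM DMSO stock diluted in medium) in quadruplicate wells at final 100 μM to 2.5 nM for 96 h at 37 °C. Fixed with 10% trichloroacetic acid on ice, stained 0.4% sulforhodamine B, dye solubilised in 10 mM Tris base, absorbance 540 nm; IC50 from concentration versus % absorbance against 8 untreated wells.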

Experiment [12] concerns CH1. The experiment in a line: Inhibition of cell growth in human ovarian carcinoma cell line (CH1-cis-R,cisplatin resistant) using the 96 hour exposure sulforhodamine B (SRB) growth delay assay. It counts as functional, cell-based. A digest of the protocol:
as §5

Experiment [13] concerns A2780cisR. Described as §2. It counts as functional.
For experiment [14], the system named is carcinoma cell line. The description is as §3. It counts as functional.

`C=C1C[C@H]2C(=O)Nc3cc(OCCCOc4cc5c(cc4OC)C(=O)N4CC(=C)C[C@H]4C(=O)N5)c(OC)cc3C(=O)N2C1`: the pIC50 (as a rule, −log10 of the IC50, conventionally taken in molar units) in experiment [1] (Homo sapiens, A2780, 96 h) was 5.60; in [2] it was 6.24; in experiment [3], 5.54; in experiment [4] (Homo sapiens, SK-OV-3, 96 h), 4.55; in experiment [7], 4.96. In addition, the figures for the Ratio in [5] and in [6] were 4.4 and 3.5, respectively.

With `N[C@@H](Cc1ccc(N(CCCl)CCCl)cc1)C(=O)O`, in experiment [8], the XL50 was determined as 20 µM.

With `COc1cc2c(cc1OCCCOc1cc3c(cc1OC)C(=O)N1CCC[C@H]1C=N3)N=C[C@@H]1CCCN1C2=O` [DSB-120], the figures for the pIC50 in experiment [3] and in experiment [9] were 7.66 and 6.60, respectively. Besides, the XL50 in [10] amounted to 0.055 µM. For the same molecule, the Ratio is 29.2 in [5] and 0.7 in experiment [6].

As to `C=C1C[C@H]2C=Nc3cc(OCCCOc4cc5c(cc4OC)C(=O)N4CC(=C)C[C@H]4C=N5)c(OC)cc3C(=O)N2C1` [SJG-136], the pIC50 in [2] is 9.92; in experiment [3], 9.22; in experiment [9], 7.37; in [4] (Homo sapiens, SK-OV-3, 96 h) it was 8.04. Also, the XL50 in experiment [10] was determined as 0.045 µM. The results for the Ratio in [5] and in experiment [6] were 1.1 and 5, respectively.

As for CISPLATIN [listing 1 of 2 here], the negative logarithm of the IC50 (pIC50) in [11] was 5.08; in experiment [1] (a2780), 6.58; in experiment [12], 5.96; in [4] (sk-ov-3), 4.98.

Consider CISPLATIN [listing 2 of 2 here], for which the Ratio in [13] amounted to 32; in experiment [14], 6.1.
